The record followed here is ChEMBL document CHEMBL1124403, “Studies on semirigid tricyclic analogues of the nigrostriatal toxin 1-methyl-4-phenyl-1,2,3,6-tetrahydropyridine” (J Med Chem, 1989).

Data set [1] deals with T1, Amine oxidase [flavin-containing] B (Bos taurus, UniProt P56560).
T1 sequence (P56560 whole entry): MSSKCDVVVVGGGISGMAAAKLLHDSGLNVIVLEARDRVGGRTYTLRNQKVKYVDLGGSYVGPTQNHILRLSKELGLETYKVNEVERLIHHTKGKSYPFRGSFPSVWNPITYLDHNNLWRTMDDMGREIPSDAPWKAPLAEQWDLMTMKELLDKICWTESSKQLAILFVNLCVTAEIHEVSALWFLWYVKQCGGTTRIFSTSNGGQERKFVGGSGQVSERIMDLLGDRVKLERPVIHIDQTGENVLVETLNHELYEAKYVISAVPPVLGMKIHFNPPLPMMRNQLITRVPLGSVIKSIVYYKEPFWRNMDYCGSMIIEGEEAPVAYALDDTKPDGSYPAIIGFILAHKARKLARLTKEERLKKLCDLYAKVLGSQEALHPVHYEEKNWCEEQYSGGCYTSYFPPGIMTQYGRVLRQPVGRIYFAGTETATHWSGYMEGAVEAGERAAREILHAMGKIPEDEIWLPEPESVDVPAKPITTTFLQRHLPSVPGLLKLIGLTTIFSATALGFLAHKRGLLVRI
Nature of the data set: Rate of oxidation against monoamine oxidase B. The method, boiled down:
(§1)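 Beef liver mitochondrial MAO-B, purified, 0.1 unit in 50 mM sodium phosphate pH 7.2 with 0.2% reduced Triton X-100. Substrate at 3 mM (3.0 mM). Initial rate of dihydropyridinium product formation read spectrophotometrically at its λmax (345 nm for MPDP⁺, 360 nm for the tricyclic products), in nmol min⁻¹ mL⁻¹. Controls held 10⁻⁶ M pargyline.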

Data set [2] concerns the target T1, Amine oxidase [flavin-containing] B. Nature of the data set: Binding affinity against Monoamine oxidase B. In a few lines:
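Beef liver mitochondrial MAO-B, purified and cleared of heme protein by sucrose-gradient centrifugation; 0.02 unit enzyme in 50 mM sodium phosphate pH 7.2 with 0.2% (w/v) reduced Triton X-100. Inhibitor at 0–500 μM or 0–100 μM against benzylamine 0.17–3.3 mM. Oxidation followed at 250 nm as initial rates. Lineweaver–Burk plots; Ki taken from secondary replots of slope vs inhibitor concentration.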

Data set [3] relates to Mus musculus. Nature of the data set: Black mice were injected intraperitoneally with 100 uMol of test compound and Striatal levels of Dopamine in mice measured after 24 hours. It is filed as functional. The method, boiled down:
(§2)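 Male C-57 black mice, 8–10 weeks old, 25–30 g, six per data point. Dosed ip at 100 μmol/kg in 50 μL normal saline every hour for 4 h; controls received saline only. Times counted from the last injection. Striata dissected and stored at −80 °C. Dopamine measured by HPLC with electrochemical detection after alumina extraction, with DHBA as internal standard; reported as ng/mg tissue.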

Data set [4] relates to Mus musculus. Nature of the data set: (§3) Black mice were injected intraperitoneally with 100 uMol of test compound and Striatal levels of Dopamine in mice measured after 1 month. It is filed as functional. In a few lines: as §2
For data set [5], the system named is Mus musculus. The data set can be described thus: (§4) Black mice were injected intraperitoneally with 100 uMol /kg of test compound and Striatal levels of dopamine in mice measured after 4 hours. The format is functional. In a few lines: as §2
Data set [6] has as its system Mus musculus. The data set can be described thus: Black mice were injected intraperitoneally with 100 uMol of test compound and Striatal levels of Dopamine in mice measured after 1 week. The format is functional. The method, boiled down: as §2
In data set [7] the target is T2, Dopamine receptor (Mus musculus) (UniProt P51436+Q8BLD9+Q61616+P61168+P30728). Described as §4. It is filed as functional. The method, boiled down:
as §2

Data set [8] concerns the target T1, Amine oxidase [flavin-containing] B. The data set can be described thus: Rate of oxidation against monoamine oxidase-B (MAO-B). In a few lines: as §1
Data set [9] concerns the target T2, Dopamine receptor (Mus musculus). The data set can be described thus: Black mice were injected intraperitoneally with 100 uMol of test compound and Striatal levels of dopamine in mice measured after 1 week. It is filed as functional. The method, boiled down:
as §2

The target is the same in data set [10]. Described as §3. It is filed as functional. The method, boiled down: as §2
Data set [11] shares this target. The data set can be described thus: Black mice were injected intraperitoneally with 100 uMol of test compound and Striatal levels of dopamine in mice measured after 24 hours. It is filed as functional. In a few lines:
as §2

`CN1CCc2c([nH]c3ccccc23)C1` registered a Rate of oxidation in [1] of 0.1 nM min-1 ml-1. The same molecule gave a Ki in data set [2] of 400 µM.

Turning to `CN1CCC2=C(Cc3ccccc32)C1`, the Dopamine level stood at 24.5 ng/mg in [3], 21.9 ng/mg in data set [4], 6.5 ng/mg in data set [5] and 18.2 ng/mg in data set [6]. In data set [1], the Rate of oxidation came to 0.21 nM min-1 ml-1. The Ki in [2] was found to be 75 µM.

Regarding `CN1CCC2C(=Cc3ccccc32)C1` (centres undefined), the Dopamine level in data set [3] is 30.3 ng/mg; in data set [4], 19.2 ng/mg; in data set [5] it was 4.3 ng/mg; in data set [6], 16.4 ng/mg. This molecule also registered a Rate of oxidation in [1] of 0 nM min-1 ml-1. In [2], this molecule returned a Ki of 65 µM.

In the case of `CN1CC=C(c2ccccc2)CC1`, the Dopamine level in data set [7] came out at 4.8 ng/mg; in [9], 2.7 ng/mg; in data set [10], 5 ng/mg; in data set [11], 6.5 ng/mg. The molecule further showed a Rate of oxidation in data set [8] of 25.87 nM min-1 ml-1.
